SMILES strings stand for the structures. Active and inactive are the calls of the source. The rule behind the calls is not given here.

This note sets out measurements from ChEMBL document CHEMBL3102844, “Synthesis and evaluation of Strychnos alkaloids as MDR reversal agents for cancer cell eradication” (Bioorg Med Chem, 2014).

Data set [1] has as its system KB. The data set can be described thus: Cytotoxicity against human KB cells overexpressing human MDR1 assessed as reduction in cell viability after 4 days by MTT assay. Format: functional, cell-based. An outline of the steps: (§1)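 KB-MDR (1000 cells/well) or KB-V20C (2000 cells/well) Pgp-overexpressing KB lines in RPMI1640 with 10% FBS; cultured 4 days with serial concentrations of test compound. Viability read by MTT endpoint absorbance. IC50 obtained by fitting a sigmoid Emax model to viability versus concentration; duplicates from three independent experiments.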
On the technique in general: Tetrazolium assays rely on reduction of a dye to a coloured formazan, in cell work by metabolically active cells.

For data set [2], the system named is KBV20C. Kind of data set: (§2) Cytotoxicity against human KBV20C cells overexpressing pgp assessed as reduction in cell viability after 4 days by MTT assay. Format: functional, cell-based. An outline of the steps:
as §1

The target in data set [3] is T1, ATP-dependent translocase ABCB1 (Homo sapiens, UniProt P08183). Kind of data set: Inhibition of p-glycoprotein (unknown origin) overexpressed in human KBV20C cells assessed as potentiation of vincristine-induced cytotoxicity at 3 uM incubated for 1 hr prior to vincristine challenge measured after 4 days by MTT assay. Format: cell-based. Conditions: 96 h.
Data set [4] is filed under the species Homo sapiens. Kind of data set: Induction of human recombinant p-glycoprotein ATPase activity using ATP as substrate at 0.3 to 1 mM after 40 mins by luciferase-mediated Pgp-Glo assay. An outline of the steps:
(§3)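 Reaction started with ATP (5 mM final), 40 min at 37 °C, stopped with ATP detection reagent; residual ATP read by luciferase luminescence. Luminescence difference gives effect on ATPase activity. Triplicates in two independent experiments.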

Data set [5] deals with T1, ATP-dependent translocase ABCB1. The data set can be described thus: Inhibition of human MDR1 overexpressed in human KB cells assessed as potentiation of vincristine-induced cytotoxicity at 1 uM incubated for 1 hr prior to vincristine challenge measured after 4 days by MTT assay relative to verapamil. Format: cell-based. Conditions: 96 h.
A short description of data set [6]: Binding affinity to p-glycoprotein (unknown origin) by intrinsic tryptophan fluorescence quenching assay. Details: species or system Homo sapiens.
The target in data set [7] is T1, ATP-dependent translocase ABCB1. The data set can be described thus: Inhibition of p-glycoprotein (unknown origin) overexpressed in human KBV20C cells assessed as potentiation of vincristine-induced cytotoxicity at 1 uM incubated for 1 hr prior to vincristine challenge measured after 4 days by MTT assay. The following applies: 96 h. Type of data set: cell-based.

The target is the same in data set [8]. The data set can be described thus: Inhibition of human MDR1 overexpressed in human KB cells assessed as potentiation of vincristine-induced cytotoxicity at 3 uM incubated for 1 hr prior to vincristine challenge measured after 4 days by MTT assay relative to verapamil. Format: cell-based. The following applies: 96 h.
For data set [9], the species on record is Homo sapiens. Kind of data set: Inhibition of human recombinant p-glycoprotein ATPase activity using ATP as substrate at 0.3 to 1 mM after 40 mins by luciferase-mediated Pgp-Glo assay. An outline of the steps:
as §3

The nature of data set [10]: as §2. The following applies: 96 h. Format: functional, cell-based. An outline of the steps:
as §1

Data set [11] concerns the target T1, ATP-dependent translocase ABCB1. The data set can be described thus: Inhibition of human MDR1 overexpressed in human KB cells assessed as potentiation of doxorubicin-induced cytotoxicity at 1 uM incubated for 1 hr prior to […] measured after 4 days by MTT assay relative to verapamil. Conditions: 96 h. Format: cell-based.
The target is the same in data set [12]. The data set can be described thus: Inhibition of human MDR1 overexpressed in human KB cells assessed as potentiation of vincristine-induced cytotoxicity at 0.07 uM incubated for 1 hr prior to vincristine challenge measured after 4 days by MTT assay relative to verapamil. Conditions: 96 h. Type of data set: cell-based.
Data set [13] shares this target. The data set can be described thus: Inhibition of human MDR1 overexpressed in human KB cells assessed as potentiation of vincristine-induced cytotoxicity at 0.28 uM incubated for 1 hr prior to vincristine challenge measured after 4 days by MTT assay relative to verapamil. Type of data set: cell-based. Conditions: 96 h.
Data set [14] has the same target. The data set can be described thus: Inhibition of p-glycoprotein (unknown origin) overexpressed in human KBV20C cells assessed as potentiation of vincristine-induced cytotoxicity at 0.14 uM incubated for 1 hr prior to vincristine challenge measured after 4 days by MTT assay. Type of data set: cell-based. Conditions: 96 h. The essentials: (§4)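 Pgp-overexpressing KB-MDR or KB-V20C cells, 1000–2000 cells/well in RPMI1640 with 10% FBS, pretreated 1 h with modulator at final 0.07–3.0 µM, then exposed to serial dilutions of vincristine or doxorubicin for four days. […] Viability read by MTT. Cytotoxic-drug IC50 obtained by sigmoid Emax fit; duplicates, three independent experiments.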

Data set [15] shares this target. Kind of data set: Inhibition of p-glycoprotein (unknown origin) overexpressed in human KBV20C cells assessed as potentiation of vincristine-induced cytotoxicity at 0.07 uM incubated for 1 hr prior to vincristine challenge measured after 4 days by MTT assay. The following applies: 96 h. Format: cell-based. An outline of the steps:
as §4

For data set [16] the target is unchanged. Kind of data set: Inhibition of p-glycoprotein (unknown origin) overexpressed in human KBV20C cells assessed as potentiation of vincristine-induced cytotoxicity at 0.28 uM incubated for 1 hr prior to vincristine challenge measured after 4 days by MTT assay. Format: cell-based. Conditions: 96 h. The essentials: as §4
Data set [17] has the same target. Kind of data set: Inhibition of human MDR1 overexpressed in human KB cells assessed as potentiation of vincristine-induced cytotoxicity at 0.14 uM incubated for 1 hr prior to vincristine challenge measured after 4 days by MTT assay relative to verapamil. Format: cell-based. Conditions: 96 h.

T1 sequence (P08183 whole entry): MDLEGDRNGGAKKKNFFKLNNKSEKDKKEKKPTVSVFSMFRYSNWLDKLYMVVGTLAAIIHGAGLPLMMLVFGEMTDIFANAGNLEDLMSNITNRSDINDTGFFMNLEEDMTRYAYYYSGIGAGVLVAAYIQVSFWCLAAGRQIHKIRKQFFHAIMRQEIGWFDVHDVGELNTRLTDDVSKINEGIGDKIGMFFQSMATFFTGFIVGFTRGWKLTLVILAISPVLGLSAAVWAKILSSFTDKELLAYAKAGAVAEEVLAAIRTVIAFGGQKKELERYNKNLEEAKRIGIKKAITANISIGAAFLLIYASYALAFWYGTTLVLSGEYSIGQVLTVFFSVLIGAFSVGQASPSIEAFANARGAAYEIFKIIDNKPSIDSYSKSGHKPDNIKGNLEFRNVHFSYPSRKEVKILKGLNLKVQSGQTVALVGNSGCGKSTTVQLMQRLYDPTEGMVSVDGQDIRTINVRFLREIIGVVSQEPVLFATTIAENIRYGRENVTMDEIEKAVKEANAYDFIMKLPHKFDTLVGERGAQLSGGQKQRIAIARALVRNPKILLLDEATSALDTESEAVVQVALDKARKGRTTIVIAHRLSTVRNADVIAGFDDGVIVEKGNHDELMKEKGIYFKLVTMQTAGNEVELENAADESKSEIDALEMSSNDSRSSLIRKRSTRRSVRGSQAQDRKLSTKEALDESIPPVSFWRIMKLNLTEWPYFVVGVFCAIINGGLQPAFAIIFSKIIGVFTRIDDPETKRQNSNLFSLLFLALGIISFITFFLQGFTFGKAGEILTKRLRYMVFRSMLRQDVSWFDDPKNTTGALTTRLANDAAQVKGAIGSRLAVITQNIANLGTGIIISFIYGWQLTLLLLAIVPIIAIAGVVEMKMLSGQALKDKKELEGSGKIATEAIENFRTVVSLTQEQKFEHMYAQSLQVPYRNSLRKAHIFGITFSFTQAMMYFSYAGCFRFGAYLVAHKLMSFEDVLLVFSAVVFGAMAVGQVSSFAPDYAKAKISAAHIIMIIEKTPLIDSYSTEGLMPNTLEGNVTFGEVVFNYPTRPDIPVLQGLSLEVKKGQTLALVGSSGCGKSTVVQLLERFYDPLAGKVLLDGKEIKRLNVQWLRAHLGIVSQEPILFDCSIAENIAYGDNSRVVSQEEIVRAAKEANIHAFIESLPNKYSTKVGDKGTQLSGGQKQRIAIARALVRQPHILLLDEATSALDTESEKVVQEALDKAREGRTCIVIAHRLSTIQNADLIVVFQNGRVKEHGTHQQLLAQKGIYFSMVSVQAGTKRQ

For the molecule `C/C=C1\CN2CC[C@]34C(=C(C=O)[C@H]1C[C@H]23)Nc1ccccc14`, the Activity result in [1] and in [2] was “Dose-dependent effect” in each case. The “fold change (FC)” value in data set [3] stood at 0.3; in data set [5] it was 2.1; in data set [7] it was 0.2; in [8], 2.1. In addition, the outcome in data set [4] was Active. Binding in data set [6] was put at a Kd of 81 µM.
For the molecule `C/C=C1\CN2CC[C@]34c5ccccc5-n5c3c(cc(C(=O)OC)c5=O)[C@H]1C[C@H]24`, the Activity entry in data set [1] and in data set [2] was “Dose-dependent effect” in each case. Moreover, the “fold change (FC)” value in [3] worked out at 0.3; in data set [5] it was 2.1; in data set [7], 0.2; in data set [8] it was 3.8. In addition, the outcome in data set [4] was Active. Binding in [6] was characterised by a dissociation constant (Kd) of 16.1 µM.
Take `CC[C@@H]1CN2CC[C@]34C(=C(C(=O)OC)[C@H]1C[C@H]23)Nc1ccccc14`: the Activity entry in [1] and in data set [2] was “Dose-dependent effect” each time. In addition, in [9], the inhibition result is “Active”. The “fold change (FC)” value in [3] came to 0.2; in [5], 2.5; in [7] it was 0.1; in data set [8], 3.8. In addition, binding in [6] was characterised by a dissociation constant (Kd) of 92 µM.
In the case of `CC[C@@H]1CN2CC[C@]34c5ccccc5-n5c3c(cc(C(N)=O)c5=O)[C@H]1C[C@H]24` [LEUCONICINE A], the Activity entry in data set [1] and in data set [2] was “Dose-dependent effect” each time. Besides, the “fold change (FC)” value is 0.6 in data set [3], 3.8 in data set [5], 0.3 in data set [7] and 5 in [8]. Also, the affinity in [6], expressed as Kd, was 14.1 µM.
As to `CC[C@@H]1CN2CC[C@]34c5ccccc5-n5c3c(cc(C(=O)OC)c5=O)[C@H]1C[C@H]24` [LEUCONICINE B], the Activity entry in data set [1] and in data set [2] was “Dose-dependent effect” throughout. Moreover, the “fold change (FC)” value came out at 0.3 in data set [3], 3.8 in data set [5], 0.2 in data set [7] and 6.8 in data set [8]. Besides, the outcome in data set [4] was Active. Besides, the Kd (as a rule, a measure of binding affinity in units of concentration) in [6] was found to be 13.8 µM.
As for `CC[C@@H]1CN2CC[C@]34c5ccccc5-n5c3c(cc(C(=O)NCc3cc(OC)c(OC)c(OC)c3)c5=O)[C@H]1C[C@H]24`, the Activity entry in data set [1] and in data set [2] was “Dose-dependent effect” each time. Also, the inhibition result in data set [9] was “Active”. Also, the concentration for half-maximal inhibition (IC50) (commonly the concentration needed to halve the response being measured) in data set [10] was found to be 0.38 µM. The “fold change (FC)” value was 20 in data set [11]; 2.1 in [12]; 93.8 in data set [5]; 3.8 in data set [13]; 1 in data set [14]; 0.6 in [15]. Besides, the “fold change (FC)” value is given as 1.5 in data set [16] and 2.5 in [17]. In [6], this molecule yielded a Kd of 4.42 µM.
Regarding `C/C=C1\CN2CC[C@]34C(=C(C(=O)OC)[C@H]1C[C@H]23)Nc1ccccc14`, the Activity result in data set [1] and in data set [2] was “Dose-dependent effect” in each case. The “fold change (FC)” value in [3] was 0.4; in [5] it was 2.5; in data set [7], 0.2; in data set [8], 3.8. Further, the outcome in data set [4] was Active. Besides, the affinity in data set [6], expressed as Kd, was 99 µM.
